Laboratory results taken from ChEMBL document CHEMBL2157980, “Discovery of SCH 900229, a Potent Presenilin 1 Selective γ-Secretase Inhibitor for the Treatment of Alzheimer's Disease” (ACS Med Chem Lett, 2012).
Blank lines part the entries; values can stand above or below the molecule they belong to. Calls of active or inactive are those of the source. The calls are words filed in the database; no cut-off is given here.

Tests used:
[1] = target: T1, Presenilin-1 (Homo sapiens, UniProt P49768); test: Inhibition of PS1 gamma-secretase assessed as reduction of amyloid beta-40 production by membrane based assay
In short: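 Aβ40 production was measured in a membrane-based assay. IC50 was the average of at least two measurements, with standard deviation 20%.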

[2] = target: T1, Presenilin-1; test: Inhibition of PS1 gamma-secretase expressed in HEK cells harboring Awe-Lon gene assessed as reduction of amyloid beta-40 production; type: cell-based, HEK293
In short: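 Cell-based Aβ40 production assay in HEK293 cells carrying APP Awe-Lon. IC50 was the average of at least two determinations, with standard deviation 20%.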

[3] = target: Presenilin-2 (Homo sapiens, UniProt P49810); test: Inhibition of PS2 gamma-secretase expressed in HEK cells harboring Awe-Lon gene assessed as reduction of amyloid beta-42 production; type: cell-based, HEK293
[4] = Selectivity ratio of IC50 for PS2 gamma-secretase to IC50 for PS1 gamma-secretase
In short: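 Inhibitors were tested against reconstituted γ-secretase complexes containing PS1 or PS2. The result is expressed as the PS2/PS1 ratio of IC50 values.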

[5] = system: Mus musculus; test: Antialzheimer activity in transgenic CRND8 mouse assessed as decrease of amyloid beta-40 level in plasma at 30 mg/kg, po after 3 hrs; type: functional; parameters: scale not given: the % may be the effect or the level left
In short: (§1)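 CRND8 mice were dosed orally at 30 mg/kg. Aβ40 in plasma and cortex was measured 3 h post-dose and reported as % change, negative for lowering and positive for increase.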

[6] = system: Mus musculus; test: Antialzheimer activity in transgenic CRND8 mouse assessed as decrease of amyloid beta-40 level in cortex at 30 mg/kg, po after 3 hrs; type: functional; parameters: scale not given: the % may be the effect or the level left; in short: as §1
[7] = Oral bioavailability in rat at 10 mg/kg administered with 20% HPbetaCD; type: ADME, organism-based; conditions: in vivo
In short: (§2)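 Rats (n = 3) were dosed orally at 10 mg/kg in either 20% HPβCD or 0.4% HPMC. AUC(0−∞), Cmax, Tmax and T1/2 were taken from the oral profile, with averaged values. Bioavailability (F) was referenced to iv dosing at 5 mg/kg.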

[8] = Cmax in rat at 10 mg/kg, po administered with 20% HPbetaCD; type: ADME, organism-based; parameters: dose 10 mg/kg, route oral; conditions: in vivo; in short: as §2
[9] = AUC (0 to infinity) in rat at 10 mg/kg, po administered with 0.4% HPMC; type: ADME, organism-based; parameters: time infinity, dose 10 mg/kg, route oral; conditions: plasma; in short: as §2
[10] = Cmax in monkey at 5 mg/kg, po administered with 0.4% HPMC; conditions: rhesus monkey, in vivo
[11] = system: Mus musculus; test: Antialzheimer activity in B6C3F1 mouse assessed as reduction of amyloid beta-40 level in plasma at 30 mg/kg, po after 3 hrs; type: functional; parameters: scale not given: the % may be the effect or the level left
In short: (§3)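 B6C3F1 mice were dosed orally at 10 or 30 mg/kg. Aβ40 in plasma and cortex was measured 3 h after dosing and expressed as % change, with lowering shown as negative.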

[12] = Half life in dog at 5 mg/kg, po administered with 0.4% HPMC; conditions: in vivo
[13] = Clearance in rat at 5 mg/kg, iv administered with 20% HPbetaCD; type: ADME, organism-based; parameters: dose 5 mg/kg, route intravenous; conditions: in vivo
In short: (§4)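 CL and Vd(ss) came from iv administration at 5 mg/kg in rat and 2.5 mg/kg each in monkey and dog. Values are averages of three animals per species.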

[14] = Half life in rat at 10 mg/kg, po administered with 0.4% HPMC; type: ADME, organism-based; parameters: dose 10 mg/kg, route oral; conditions: in vivo; in short: as §2
[15] = Clearance in monkey at 2.5 mg/kg, iv administered with 0.4% HPMC; type: ADME, organism-based, Macaca mulatta; parameters: dose 2.5 mg/kg, route intravenous; conditions: rhesus monkey, in vivo; in short: as §4
[16] = AUC (0 to infinity) in dog at 5 mg/kg, po administered with 0.4% HPMC; conditions: plasma
[17] = Clearance in rat at 5 mg/kg, iv administered with 0.4% HPMC; type: ADME, organism-based; parameters: dose 5 mg/kg, route intravenous; conditions: in vivo; in short: as §4
[18] = system: Mus musculus; test: Antialzheimer activity in po dosed transgenic CRND8 mouse assessed as decrease of amyloid beta-40 level in plasma after 3 hrs; type: functional
In short: (§5)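 CRND8 mice received a single acute oral dose. Plasma and cortical Aβ40 were measured at the 3 h time point, and ED50 was derived from the dose response.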

[19] = species on record: Canis familiaris; test: Antialzheimer activity in dog assessed as decrease of amyloid beta-40 level in plasma; type: functional, organism-based; conditions: Canis lupus familiaris
[20] = Oral bioavailability in dog at 5 mg/kg administered with 0.4% HPMC; conditions: in vivo
[21] = system: Mus musculus; test: Toxicity in po dosed transgenic CRND8 mouse assessed as intestinal goblet cell hyperplasia administered bid for 6 days; type: organism-based; conditions: in vivo, 144 h
In short: (§6)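 In the same subchronic design (oral BID dosing for 6 days in CRND8 mice), Notch-related effects were examined as thymus size reduction and intestinal goblet cell hyperplasia.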

[22] = Volume of distribution at steady state in dog at 2.5 mg/kg, iv administered with 0.4% HPMC; type: ADME, organism-based, Canis lupus familiaris; parameters: dose 2.5 mg/kg, route intravenous; conditions: in vivo, read-out: Vdss; in short: as §4
[23] = Volume of distribution at steady state in rat at 5 mg/kg, iv administered with 0.4% HPMC; type: ADME, organism-based; parameters: dose 5 mg/kg, route intravenous; conditions: in vivo, read-out: Vdss; in short: as §4
[24] = Tmax in rat at 10 mg/kg, po administered with 20% HPbetaCD; type: ADME, organism-based; parameters: dose 10 mg/kg, route oral; conditions: in vivo; in short: as §2
[25] = Volume of distribution at steady state in monkey at 2.5 mg/kg, iv administered with 0.4% HPMC; type: ADME, organism-based, Macaca mulatta; parameters: dose 2.5 mg/kg, route intravenous; conditions: rhesus monkey, in vivo, read-out: Vdss; in short: as §4
[26] = system: Mus musculus; test: Antialzheimer activity in po dosed transgenic CRND8 mouse assessed as decrease of amyloid beta-40 level in cortex after 3 hrs; type: functional; in short: as §5
[27] = system: Mus musculus; test: Toxicity in po dosed transgenic CRND8 mouse assessed as reduction in thymus size administered bid for 6 days; type: organism-based; conditions: in vivo, 144 h; in short: as §6
[28] = AUC (0 to infinity) in monkey at 5 mg/kg, po administered with 0.4% HPMC; conditions: rhesus monkey, plasma
[29] = AUC (0 to infinity) in rat at 10 mg/kg, po administered with 20% HPbetaCD; type: ADME, organism-based; parameters: time infinity, dose 10 mg/kg, route oral; conditions: plasma; in short: as §2
[30] = Tmax in monkey at 5 mg/kg, po administered with 0.4% HPMC; conditions: rhesus monkey, in vivo
[31] = system: Mus musculus; test: Antialzheimer activity in po dosed transgenic CRND8 mouse assessed as decrease of amyloid beta-40 level in plasma administered bid for 6 days; type: functional; conditions: 144 h
In short: (§7)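 In a subchronic study, CRND8 mice were dosed orally BID for 6 days. Aβ40 lowering in plasma and cortex was measured, and ED50 was derived.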

[32] = Half life in rat at 10 mg/kg, po administered with 20% HPbetaCD; type: ADME, organism-based; parameters: dose 10 mg/kg, route oral; conditions: in vivo; in short: as §2
[33] = Clearance in dog at 2.5 mg/kg, iv administered with 0.4% HPMC; type: ADME, organism-based, Canis lupus familiaris; parameters: dose 2.5 mg/kg, route intravenous; conditions: in vivo; in short: as §4
[34] = Half life in monkey at 5 mg/kg, po administered with 0.4% HPMC; conditions: rhesus monkey, in vivo
[35] = Oral bioavailability in rat at 10 mg/kg administered with 0.4% HPMC; type: ADME, organism-based; conditions: in vivo; in short: as §2
[36] = Volume of distribution at steady state in rat at 5 mg/kg, iv administered with 20% HPbetaCD; type: ADME, organism-based; parameters: dose 5 mg/kg, route intravenous; conditions: in vivo, read-out: Vdss; in short: as §4
[37] = Cmax in dog at 5 mg/kg, po administered with 0.4% HPMC; conditions: in vivo
[38] = species on record: Canis familiaris; test: Antialzheimer activity in dog assessed as decrease of amyloid beta-40 level in CSF; type: functional, organism-based; conditions: Canis lupus familiaris
[39] = system: Mus musculus; test: Antialzheimer activity in B6C3F1 mouse assessed as reduction of amyloid beta-40 level in cortex at 30 mg/kg, po after 3 hrs; type: functional; parameters: scale not given: the % may be the effect or the level left; in short: as §3
[40] = Oral bioavailability in monkey at 5 mg/kg administered with 0.4% HPMC; conditions: rhesus monkey, in vivo
[41] = target: T1, Presenilin-1; test: Inhibition of PS1 gamma-secretase expressed in HEK cells harboring Awe-Lon gene assessed as notch cleavage; type: cell-based, HEK293
[42] = Cmax in rat at 10 mg/kg, po administered with 0.4% HPMC; type: ADME, organism-based; parameters: dose 10 mg/kg, route oral; conditions: in vivo; in short: as §2
[43] = system: Mus musculus; test: Antialzheimer activity in po dosed transgenic CRND8 mouse assessed as decrease of amyloid beta-40 level in cortex administered bid for 6 days; type: functional; conditions: 144 h; in short: as §7
[44] = Tmax in rat at 10 mg/kg, po administered with 0.4% HPMC; type: ADME, organism-based; parameters: dose 10 mg/kg, route oral; conditions: in vivo; in short: as §2
[45] = Tmax in dog at 5 mg/kg, po administered with 0.4% HPMC; conditions: in vivo
[46] = species on record: Canis familiaris; test: Antialzheimer activity in dog assessed as decrease of amyloid beta-40 level in cortex; type: functional, organism-based; conditions: Canis lupus familiaris

Sequence of Presenilin-2 (P49810 1-297 limits assumed): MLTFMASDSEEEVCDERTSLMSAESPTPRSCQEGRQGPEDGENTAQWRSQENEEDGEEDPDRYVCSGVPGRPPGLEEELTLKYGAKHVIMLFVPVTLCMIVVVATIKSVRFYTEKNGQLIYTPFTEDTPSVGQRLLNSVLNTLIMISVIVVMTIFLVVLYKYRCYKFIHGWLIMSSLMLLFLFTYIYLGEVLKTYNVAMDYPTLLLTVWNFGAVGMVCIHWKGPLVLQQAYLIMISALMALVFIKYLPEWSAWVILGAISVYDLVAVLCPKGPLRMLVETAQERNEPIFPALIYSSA
Sequence of Presenilin-2 (P49810 298-448 limits assumed): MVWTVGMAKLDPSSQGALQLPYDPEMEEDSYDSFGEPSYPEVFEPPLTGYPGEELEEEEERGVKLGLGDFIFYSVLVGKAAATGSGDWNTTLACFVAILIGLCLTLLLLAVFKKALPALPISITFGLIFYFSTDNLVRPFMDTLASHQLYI

- IC50 [1]: 8 nM
- IC50 [2]: 8 nM
- IC50 [3]: 6 nM
- Ratio IC50 [4]: 3
SMILES: CNC(=O)OCC[C@@H]1OCC[C@@]2(S(=O)(=O)c3ccc(Cl)cc3)c3c(F)ccc(F)c3OC[C@@H]12 (racemic)

- IC50 [1]: 320 nM
SMILES: O=S(=O)(c1ccc(Cl)cc1)[C@]12CCO[C@H](CCO)[C@H]1COc1c(F)ccc(F)c12

- IC50 [1]: 24 nM
- IC50 [2]: 48 nM
- IC50 [3]: 20 nM
SMILES: CCNC(=O)OCC[C@@H]1OCC[C@@]2(S(=O)(=O)c3ccc(Cl)cc3)c3c(F)ccc(F)c3OC[C@@H]12 (racemic)

- IC50 [1]: 377 nM
SMILES: CS(=O)(=O)CC[C@H]1OCC[C@]2(S(=O)(=O)c3ccc(Cl)cc3)c3c(F)ccc(F)c3OC[C@H]12

- IC50 [1]: 24 nM
- IC50 [2]: 26 nM
- IC50 [3]: 10 nM
SMILES: CC(C)S(=O)(=O)CC[C@@H]1OCC[C@@]2(S(=O)(=O)c3ccc(Cl)cc3)c3c(F)ccc(F)c3OC[C@@H]12 (racemic)
- Activity [5]: 20%
- Activity [6]: 57%

- bioavailability [7]: 29%
- Cmax [8]: 650 nM
- AUC(0-inf) [9]: 1 µM·h
- Cmax [10]: 1390 nM
- half-life [12]: 23.9 h
- clearance [13]: 69 mL/min/kg
- half-life [14]: 1 h
- IC50 [1]: 1.3 nM
- clearance [15]: 8.2 mL/min/kg
- AUC(0-inf) [16]: 85.6 µM·h
- clearance [17]: 20.8 mL/min/kg
- IC50 [2]: 4 nM
- bioavailability [20]: 86%
- Vd [22]: 3.1 L/kg
- Vd [23]: 3.4 L/kg
- Tmax [24]: 0.7 h
- Vd [25]: 1.9 L/kg
- AUC(0-inf) [28]: 8.9 µM·h
- AUC(0-inf) [29]: 1.4 µM·h
- Tmax [30]: 1.7 h
- half-life [32]: 1.1 h
- clearance [33]: 1.7 mL/min/kg
- half-life [34]: 4.6 h
- bioavailability [35]: 6.4%
- Vd [36]: 5.4 L/kg
- Cmax [37]: 2740 nM
- IC50 [3]: 1 nM
- bioavailability [40]: 45%
- IC50 [41]: 46 nM
- Cmax [42]: 240 nM
- Tmax [44]: 0.3 h
- Tmax [45]: 2 h
- Ratio IC50 [4]: 25
SMILES: CS(=O)(=O)CC[C@@H]1OCC[C@@]2(S(=O)(=O)c3ccc(Cl)cc3)c3c(F)ccc(F)c3OC[C@@H]12
- Activity [11]: 89%
- ED50 [18]: 0.5 mg/kg
- Activity [19]: Active
- Activity [21]: Non-toxic
- ED50 [26]: 0.4 mg/kg
- Activity [27]: Non-toxic
- ED50 [31]: 0.4 mg/kg
- Activity [38]: Active
- Activity [39]: 78%
- ED50 [43]: 0.3 mg/kg
- Activity [46]: Active
